# Test results reported in PubChem BioAssay.
# A number with no mark means an inactive call. Results filed as inconclusive are left out. Active and inactive are the calls of the source.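 Rule for the calls, unless noted: active = RAM network inhibition above 8.4% in each of two replicates, 3 SD over the compound average; inconclusive = above 8.4% inhibition in only one replicate; inactive = 8.4% inhibition or less in each replicate.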
# How the values were obtained:
# [1] = OD615 S. cerevisiae growth inhibition, permissive medium, pilot counter-assay, permissive growth control for S. cerevisiae lifespan shortening project (AID 705;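 active = growth inhibition above 25% in both replicates, a cutoff set 3 SD above the mean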); conditions: OD615, 24 h, at 10 µM, hits give high values
# Outline: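 System: Engineered DeaD yeast | Buffer or medium: SC raffinose/galactose permissive medium | Incubation: Cells pre-grown 4 h, then 24 h compound exposure, 30 °C humidified | Measured by: Absorbance (optical density) at 615 nm | Read-out: Reduction in yeast growth (OD615)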
# [2] = Restrictive medium S. cerevisiae growth inhibition, OD615, pilot screen of yeast lifespan reduction project, restrictive growth control (AID 706;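 active = growth inhibition above a set limit, 3 SD over mean compound inhibition, in both replicates, cut at about 43% in these data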;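 note: modified DeaD lifespan yeast strain shifted to restrictive glucose medium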); conditions: OD615, 48 h, at 10 µM, hits give high values
# Outline: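 Material: modified S. cerevisiae; Medium: glucose-based CSMM-D restrictive medium; Compound dosing: one concentration, 10 µM final, 0.25% DMSO; Incubation: 48 h compound exposure at 30 °C; Measured by: OD615.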
# [3] = viability gain of MRP-1-high H69AR cells under doxorubicin, pilot screen, MRP-1 activator project, CellTiter-Glo, duplicate (AID 807;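 active = viability increase at or above a cutoff of the median across tested compounds plus 3 SD, cut at about 8.5% in these data, passing the limit was not always enough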;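 note: compound pretreatment 18-22 h then 72 h combined with doxorubicin; 0% = doxorubicin alone and 100% = vehicle without doxorubicin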); conditions: H69AR viability with doxorubicin, CellTiter-Glo luminescence; at 10 µM; hits give high values
# [4] = growth suppression of beta-catenin knockout HCT116, pilot screen, human colon tumor cells (AID 823;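 active = cell viability at or below a set limit in both duplicate runs, the limit being the all-compound median minus 4 SD, cut at about 23% in these data, passing the limit was not always enough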;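 note: 0% = wells killed by 20 µM Hyamine and 100% = untreated DMSO cell wells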); conditions: CellTiter-Glo, 60 h, at 10 µM, hits give low values
# [5] = inhibitors of the yeast RAM network, pilot screen, dse1pr::URA3 reporter, 5-FOA selection (AID 869;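 active = inhibition over a set limit, the all-compound mean plus 3 SD, in both replicate runs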;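 note: 0% = DMSO wells with no growth and 100% = 10 µM 1-NA-PP1 with full growth; RAM network block rescues cells from 5-FOA so hits raise OD615 growth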); conditions: S. cerevisiae dse1pr::URA3 5-FOA growth, OD615, 2 d; at 10 µM; hits give high values; strain carries analog-sensitive mutant Cbk1 kinase
# [6] = RAM signaling pathway blockade in yeast – S. cerevisiae, Pdr1DBD-CYC8 efflux-inhibited sensitized strain, primary screen (AID 1298);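 note: 0% = DMSO untreated cells without growth and 100% = 10 µM 1-NA-PP1 full growth; higher means more yeast growth rescued from 5-FOA killing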; conditions: S. cerevisiae cbk1-as DSE1-URA3 strain, 5-FOA growth OD615, 2 d; at 50 µM; hits give high values
# [7] = growth suppression of PTEN-deleted HCT116, pilot screen, cell-based, HCT116 clonal line, CellTiter-Glo (AID 824;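 active = viability at or below 27.92% in each of two runs, the all-compound median minus 4 SD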;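 note: 0% = 20 µM Hyamine control and 100% = vehicle cell control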); conditions: 60 h, at 10 µM, hits give low values
SMILES,growth inhibition [1] [%],growth inhibition [2],viability increase [3] [%],viability [4],inhibition [5] [%],RAM network inhibition [6] [%],viability [7]
CC1(C)Cc2c(sc3nc(SCC(=O)N4CCOCC4)nc(N)c23)CO1,-2.9,18.3%,-3.19,98.9%,1.49,0.62,–
Cc1c(C(=O)NCc2ccco2)sc2nc(-c3ccccc3)cn12,3.59,10.2%,-4.77,78.6%,0.04,2.7,67.3%
NC1=C(c2ccc(F)cc2)C(=O)CS1,-17.2,4.04%,-1.22,91.1%,1.85,5.83,–
CSc1nc(N(CCO)CCO)c2sc3nc(-c4ccco4)c4c(c3c2n1)CCC4,-1.82,8.15%,-4.84,93.9%,2.71,8.3,–
CC1(C)CC(=O)C=C(Nc2ccccc2F)C1,-10.4,-10.5%,-2.25,111%,-0.01,1.22,98.3%
O=C(c1ccccc1)c1ccc2nc(N3CCCCC3)c3nncn3c2c1,12.4,57.7% (active),-3.48,45.4%,2.53,4.08,56.4%
Cc1c(N=C2C(=O)Nc3ccccc32)c(=O)n(-c2ccccc2)n1C,-1.19,0.225%,-2.29,108%,0.61,1.79,90.3%
Cc1ccc(C)c(S(=O)(=O)Nc2ccc(O)cc2)c1,-9.59,11.7%,-2.63,101%,1.44,2.77,97%
CCOC(=O)c1c2n(c3c(NCc4ccccc4)ncnc13)CCCC2,-11.4,-10.9%,-7.91,83.6%,1.23,2.51,78.7%
COc1ccccc1N(CC(=O)Nc1ccccc1C(=O)NC(C)C)S(C)(=O)=O,-3.27,-16.6%,-0.99,86.6%,1.95,-0.28,77%
COCCOC(=O)C1=C(C)NC(=O)NC1c1c(F)cccc1Cl (stereo unspecified),-7.95,-2.18%,0,106%,0.515,0.88,95.8%
O=C1C(Cl)=C(Nc2ccccc2O)C(=O)N1c1ccccc1,-42,-9.91%,-6.15,81.7%,2.32,5.61,–
CN1c2ccccc2-c2nc3ccccc3n2C1c1ccccn1 (stereo unspecified),-1.57,-3.9%,-3.85,73.8%,0.56,4.06,–
COCCCN(C(=O)Nc1ccc(C)c(C)c1)C(C)c1ccccn1 (stereo unspecified),2.01,11.8%,-1.65,102%,2.15,5.96,89.8%
Cc1ccc(-c2c(C(=O)N3CCOCC3)oc(=O)c3ccccc23)cc1,-9.96,-6.92%,-0.03,95.6%,1.33,1.2,103%
CCN(CC)c1ccc(NC(=O)c2ccc(NC(=O)C3CCCO3)cc2)c(C)c1 (stereo unspecified),-6.83,3.42%,1.38,94.8%,0.965,6.65,–
CCc1cc(C(=O)Cc2ccc(F)cc2)c(O)cc1O,-1.34,-3.73%,-3.8,98.8%,0.665,-2.4,86.5%
Cc1nc(-n2nnc3ccccc32)c2c3c(sc2n1)CCCC3,-14.5,0.92%,-2.54,82%,1.11,3.02,–

SMILES,growth inhibition [1] [%],growth inhibition [2],viability increase [3] [%],viability [4],inhibition [5] [%],RAM network inhibition [6] [%],viability [7]
Cn1c(Cn2c(=O)sc3ccccc32)nnc1SCC(=O)NC1CCCCC1,-17,-24.8%,-0.4,97.6%,0.415,1.06,98%
CCC(C)[C@@H](C(=O)Nc1ccc(OC)c(OC)c1)N1Cc2ccccc2C1=O (stereo partly specified),-13.5,-13.6%,-2.11,91.8%,2.65,2.81,82.8%
COc1cc(C(=O)N2CCN(C(=O)C(Cc3cc(C)ccc3C)NC(C)=O)CC2)cc(OC)c1OC (stereo unspecified),-24.3,-16.3%,-2.13,97.7%,1.05,1.42,88.2%
COc1ccc(S(=O)(=O)N2CCN(c3cccc(C)c3C)CC2)cc1,-16.7,-13.3%,1.83,97.9%,1.02,2.58,90.5%
CCOc1cc(/C=N/O)cc(Br)c1OC,-1.28,-18.2%,-3.13,106%,1.22,5.14,97.1%
O=C(CCCOc1ccccc1)Nc1nnc(C2CCCO2)s1 (stereo unspecified),-23.6,-3.93%,-2.89,102%,3.7,8.72,–
O=C(c1c(Cl)nc2sccn12)N1CCN(c2cccc(Cl)c2)CC1,0.85,18.6%,-4.96,13.8% (active),0.91,5.21,17.8% (active)
Cc1cc(C)n(-c2nnc(C)n2/N=C/c2ccccc2OCc2ccccc2Cl)n1,-4.54,-6.33%,-5.89,22.2% (active),1.27,-2.2,–
CCOc1ccc(-n2c(SCC(=O)Nc3nccs3)nc3c(c2=O)SCC3)cc1,-7.92,-5.48%,-0.41,104%,3.15,4.65,98.3%
Cc1ccc(S(=O)(=O)CC(C)N2CCOCC2)c(S(=O)(=O)CC(C)N2CCOCC2)c1 (stereo unspecified),-6.09,-0.82%,1.48,97%,0.7,1.89,94.4%
CC(=O)NCC(=O)N(c1c(C)n(C)n(-c2ccccc2)c1=O)C1(C(=O)NC2CCCC2)CCCCC1,10,-0.075%,-0.84,97.2%,1.13,-0.72,–
Cn1c(=O)[nH]c(=O)c2c1nc(CN1CCOCC1)n2Cc1ccc(F)cc1,-6.42,-18.4%,-3.24,98.5%,2.65,2.15,93.4%
CC(=O)Nc1nnc(C)s1,-17,-8.07%,-2.11,103%,1.29,1.53,93.3%
COc1ccc(C2C(C#N)=C(N)Oc3n[nH]c(C)c32)cc1Cn1nnc2ccccc21 (stereo unspecified),2.33,-0.6%,-5.95,75.7%,1.26,7.2,77.9%
O=C(CNS(=O)(=O)c1ccc(C(=O)N2CCCCC2)cc1)N1CCCCC1,-11.9,-18.1%,0.86,93.3%,-0.19,3.77,90.8%
CCN(CC)C(=O)c1cc2c(=O)n3ccccc3nc2s1,-4.75,-3.33%,-3.66,93.7%,1.94,0.68,96.2%
COc1ccc(Nc2oc(COc3ccccc3F)nc2C#N)cc1,-10.6,11.6%,-7.35,51.3%,2.25,3.24,53.3%
COCC(=O)NC(C)c1nc2ccccc2[nH]1 (stereo unspecified),-27.6,-2.47%,-1.7,91.9%,0.975,3.95,–
